# Compound activity (PubChem)
# Hits are enriched below; roughly 1.4% of the tested compounds scored in any of these assays.
# PG9 binder – binders of HIV-1 gp120 antibody PG9, primary screen, biochemical, TR-FRET. 360,000 tested, 0.43% active. TR-FRET gp120-PG9 antibody binding. AID 624416, 2012. HIV-1 gp120 / PG9 antibody interaction. inhibition, % at 6.7 µM; in the data active = inhibition above about 8.5%
# NR2E3 ag-1 – inhibitors of NR2E3-RetCOR corepressor binding, primary screen, NR2E3 agonist project, biochemical, TR-FRET, GST-NR2E3, biotin-RetCOR. 1536-well. inhibition of corepressor binding, % at 4.78 µM. 320,000 tested, 0.12% active. Photoreceptor-specific nuclear receptor (Homo sapiens), Q9Y5X4. AID 2300, 2010;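 active = percent inhibition above the cutoff of mean plus 3 SD of all tested compounds, set per screening campaign, cut at about 20% in these data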;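 also: 0% = DMSO wells and 100% = biotin wells as full block of FRET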
# Target sequence (Q9Y5X4 whole entry, looked up): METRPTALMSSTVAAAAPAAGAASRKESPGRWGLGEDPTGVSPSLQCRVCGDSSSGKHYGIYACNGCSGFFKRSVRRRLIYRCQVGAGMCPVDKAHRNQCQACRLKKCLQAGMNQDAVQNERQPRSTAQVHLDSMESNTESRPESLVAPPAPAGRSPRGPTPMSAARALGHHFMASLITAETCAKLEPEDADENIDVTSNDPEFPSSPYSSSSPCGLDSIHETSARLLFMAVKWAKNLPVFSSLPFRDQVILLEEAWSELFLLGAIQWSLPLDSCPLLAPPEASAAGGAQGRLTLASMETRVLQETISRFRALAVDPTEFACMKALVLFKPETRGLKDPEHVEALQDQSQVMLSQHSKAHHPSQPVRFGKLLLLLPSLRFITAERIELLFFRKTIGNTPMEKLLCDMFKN
#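 Test system – NR2E3–RetCOR corepressor complex · Quantity – NR2E3 fusion 1.35 nM · Buffer or medium – Tris pH 7.5 · Incubation – Compound–protein incubation for 5 h at 4 °C · Technique – TR-FRET, Eu(K)-anti-GST donor, streptavidin-D2 acceptor, ex 340, em 617/671 nm · Evaluation – percent inhibition of 671/617 nm emission ratio versus biotin and DMSO controls · Plate – 1536-well format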
# NR2E3 ag-2 – NR2E3 agonists in two-hybrid cells, primary screen, cell-based, luminescence, CHO-S, Gal4-NCOR/VP16-NR2E3; AID 602229, 2012; inhibition of corepressor binding, % at 3.98 µM; Photoreceptor-specific nuclear receptor (Homo sapiens), Q9Y5X4; luciferase; 360,000 tested, 0.35% active;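 active = inhibition above the mean of all tested compounds plus 3 SD, cut at about 70% in these data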;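 also: 0% = DMSO with NR2E3 transfected cells and 100% = cells lacking NR2E3 construct; higher means lower luciferase signal from less NR2E3 corepressor binding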
# Rev-erbA mod – modulators of Rev-erb alpha DNA binding, primary screen, biochemical, FITC-DNA, fluorescence polarization, uHTS; Rev-erbα–FITC-DNA binding, 90 min; activity, % at 10 µM; Nuclear receptor subfamily 1 group D member 1 (Homo sapiens), P20393; 370,000 tested, 0.79% active;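 active = activity above about 14%, limit read from the data; passing the limit was not always enough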;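 also: 0% = DMSO wells with 35 nM protein and 100% = DMSO wells with 750 nM protein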
# NR2E3 ag confirm – NR2E3 agonist confirmation in cells, cell-based, luminescence, CHO-S two-hybrid; shares compounds with NR2E3 ag-2; CHO-S mammalian two-hybrid NR2E3-NCOR, luciferase luminescence; inhibition, % at 3.98 µM; 2,300 tested, 51% active; AID 624378, 2012;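 active = average inhibition above a cutoff equal to the mean inhibition of all tested compounds plus one SD, cut at about 70% in these data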;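 also: 0% = DMSO in NR2E3 cells and 100% = DMSO in cells lacking NR2E3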
# GAL4-VP16 luc – GAL4-VP16 reporter modulators, confirmation, counter-screen for NR2E3 agonist project, cell-based, luminescence, CHO-S, high throughput; shares compounds with NR2E3 ag-2; CHO-S GAL4-VP16 luciferase reporter; inhibition, % at 3.98 µM; 2,300 tested, 29% active; AID 624379, 2012;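 active = mean inhibition above a cutoff equal to the average over all tested compounds plus one standard deviation, cut at about 70% in these data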;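 also: luciferase from a UAS reporter driven by GAL4-VP16 transactivation; 0% = DMSO with VP16-transfected cells and 100% = DMSO with cells lacking VP16; higher means less reporter light so more repression of VP16 activity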
# * marks the source's active call; other numbers are inactive results; · = no result shown.
SMILES,PG9 binder,NR2E3 ag-1,NR2E3 ag-2,Rev-erbA mod,NR2E3 ag confirm,GAL4-VP16 luc
O=C(NCc1ccncc1)C(=O)N/N=C/c1ccc(OCc2ccccc2)cc1,-14.3,-0.4,-33.7,2.7,·,·
CCOc1ccc(S(=O)(=O)Nc2cccc(N(C)S(C)(=O)=O)c2)cc1,1.5,-0.3,49.1,-0.6,47.9,54.1
Cc1ccccc1C(=O)N1CCN(c2ccc(NC(=O)c3ccc4c(c3)OCO4)cc2)CC1,-1.1,-1.3,75.3*,-0.2,91.1*,60.5
O=C(CSc1ncccc1C(=O)O)Nc1ccc2c(c1)OCCO2,-0.9,-4.2,65.8,5.6,-6.2,2.9
CC1(C)OCC(N)(CO)CO1,-0.5,·,11.2,1.4,·,·
O=C(Nc1ccc(N2CCN(C(=O)c3ccco3)CC2)cc1)c1ccc2c(c1)OCO2,-0.9,0.1,52.4,-0.3,19.6,16.2
Nc1cc(=O)[nH]c(SCc2ccc(Cl)cc2)n1,2.6,-2.1,-21.5,1.7,·,·
CN(c1ccccc1)c1ccc(/C=C(/CCC(=O)O)c2nc3ccccc3s2)cc1[N+](=O)[O-],0.7,·,67.4,-4.5,26.2,43.8
Cc1ccc2nc(NC(=O)CN3CCN(c4ccccn4)CC3)sc2c1,-2.4,-2.4,-13.2,-1.3,·,·
COc1ccc([C@@]23Oc4cc(OC)cc(OC)c4[C@]2(O)[C@H](O)[C@H](C(=O)N(C)C)[C@H]3c2ccccc2)cc1,-1.8,·,101.4*,-2.4,98.4*,96.0*
COc1ccc(C(O)c2nc(-c3ccncc3)cs2)cc1 (stereo not drawn),0.3,·,63.5,-6.5,67.5,66.1
O=C(C1CCC1)N1CCc2cc(S(=O)(=O)NCC3COc4ccccc4O3)ccc21 (stereo not drawn),1.0,-1.9,67.4,1.6,60.2,36.5
Cc1cc(C(F)(F)F)c(C#N)c(N2CCOCC2)n1,-0.1,-1.9,-22.0,-3.4,·,·
CC(=O)CC[C@H]1CC[C@]2(CCCN(C(=O)C(C)(C)C)C2)O1,·,·,·,6.6,·,·
CC(=O)[C@H]1CCC2C3C[C@H](C)C4=CC(=O)CC[C@]4(C)C3[C@@H](O)C[C@@]21C (stereo partly drawn),·,·,·,-1.9,·,·
N#C/C(=N/Nc1ccc(OC(F)(F)F)cc1)C(N)=S,-2.0,-1.3,93.3*,-0.3,92.8*,58.3
Cc1ccc(-c2nc3n(n2)Cc2ccccc2-3)cc1,1.5,3.0,-110.2,-1.4,·,·
Cc1cccc(Cn2cc(CN3CC(N4CCN(CCOC(=O)c5cc6ccccc6o5)CC4)CS3(=O)=O)nn2)c1 (stereo not drawn),·,·,·,0.8,·,·
CSc1ccccc1OCc1cc(C(=O)N2CCC(c3ccncc3)CC2)no1,0.2,2.3,101.0*,3.1,92.9*,78.8*
COCC1CCN(C(=O)c2cc(COc3ccc4ncccc4c3)on2)CC1,-0.4,3.8,67.9,-3.0,90.7*,75.0*
Clc1ccc2nc(-c3ccccn3)c(Nc3ccc4c(c3)OCO4)n2c1,0.0,1.6,52.0,9.5,-65.8,-86.7
CCOC(=O)[C@]12CCCC3=C1N(CCC3)C(=O)[C@@H](CC(=O)NCc1cccc3ccccc13)C2,·,·,·,2.9,·,·
CC(=O)c1ccc(S(=O)(=O)Nc2cc3c(cc2C(C)=O)OCO3)cc1,0.5,1.7,-5.0,-1.2,·,·
CCOC(=O)C1=CCC2C(=O)N(C)C(=O)C12 (stereo not drawn),0.7,·,-3.2,-0.3,·,·
CC(C)(C)c1ccc(C(=O)Nc2ccc(CC(=O)O)cc2)o1,-2.0,0.3,50.7,-3.0,41.5,55.8
SMILES,PG9 binder,NR2E3 ag-1,NR2E3 ag-2,Rev-erbA mod,NR2E3 ag confirm,GAL4-VP16 luc
Cc1ccc(S(=O)(=O)N2[C@@H](c3ccc(F)cc3)C(C(=O)O)=CC[C@H]2c2ccc(C(C)C)cc2)cc1,2.0,1.8,72.9*,-5.0,29.6,49.6
O=[N+]([O-])c1ccc(Oc2ccc(S(=O)(=O)Nc3ccccc3)cc2)cc1,·,0.1,57.9,·,98.8*,78.7*
Cc1ccc(NC(=O)c2sc3ncn(CC(=O)N4CCN(c5ccccn5)CC4)c(=O)c3c2C)cc1F,-1.7,-1.3,76.1*,-2.0,14.4,34.6
Cc1ccc(C)c(C(O)c2ncc(-c3ccccc3)[nH]2)c1 (stereo not drawn),0.1,·,13.8,-9.3,·,·
CCOc1ccc(-c2nc(CSCC(=O)NC3CC3)c(C)o2)cc1,·,1.6,109.1*,·,94.7*,94.5*
CCCCNC(=O)C[C@H]1C[C@@]2(C(=O)OC)C(=C[C@H](C3CCCC3)O[C@@H]2C)N(CCC2=CCCCC2)C1=O,·,·,·,1.5,·,·
COc1ccc(-c2nnc3ccc(SCC(=O)Nc4nccs4)nn23)cc1OC,-0.5,-1.4,-12.6,2.2,·,·
CC(=O)c1cccc(NS(=O)(=O)c2ccc(-c3cnc(C4CC4)o3)cc2)c1,-1.1,1.1,100.5*,0.0,94.9*,82.4*
CCOc1ccc(NS(=O)(=O)c2ccc(C(=O)N3CCCCC3)cc2)cc1,-0.1,0.3,58.3,-4.7,40.1,53.8
COc1ccc(S[C@]2(C(=O)N3CCOCC3)CC(=O)N(P(=O)(OC)OC)[C@@H]2c2ccc(OC)cc2)cc1,·,·,·,-4.3,·,·
Cc1cc(C)c(CN2CCN(C(=O)Cn3cnc4c(NCc5ccccc5)ncnc43)CC2)c(C)c1,0.9,·,82.8*,1.0,87.9*,69.8
Cc1cc(-c2ccc(C)c(S(=O)(=O)NCCCN3CCN(c4ccccc4F)CC3)c2)on1,-1.0,3.8,61.7,-3.3,76.4*,68.0
CCN(CC)c1ccc(C(=O)NNC(=O)CCNC(=O)c2ccccc2)cc1,-0.5,4.3,10.5,-4.3,·,·
CCCCCCCC(=O)CC[C@@H]1[C@@H](C/C=C\CCCC(=O)OC(C)C)[C@@H](O)C[C@H]1O,·,·,·,-5.0,·,·
CCNc1nc2c(c(=O)n(C)c(=O)n2C)n1Cc1ccc(Cl)cc1,0.2,-0.4,57.0,-8.2,78.5*,55.9
CN(c1nc2ccccc2[nH]c1=O)C1CCCCC1,1.7,1.9,54.6,14.9,89.6*,72.6*
CC1C/C(=N\NC(=S)NCc2ccccc2)CC(C)(C)C1 (stereo not drawn),-0.7,-0.3,49.0,-1.9,-31.0,-3.2
COC(=O)c1cc(-c2cnc(OC)nc2OC)c(=O)n2c1CCC2,·,·,·,1.1,·,·
Cc1ccc(C(=O)N/N=C/c2ccc([N+](=O)[O-])s2)cc1,-2.7,-4.2,69.2,-4.0,-2.6,67.8
COc1ccc(C(=O)Nc2cc(C(C)=O)c(/C=C/N(C)C)oc2=O)cc1,-19.1,-4.2,-44.5,19.5,·,·
CCCCNC(=O)C[C@@H]1C(=O)N2CCCC3=C2[C@@]1(C(=O)OCC)CCC3,·,·,·,-1.4,·,·
